In ChEMBL document CHEMBL4052830, “Dual Nicotinic Acetylcholine Receptor α4β2 Antagonists/α7 Agonists: Synthesis, Docking Studies, and Pharmacological Evaluation of Tetrahydroisoquinolines and Tetrahydroisoquinolinium Salts” (J Med Chem, 2018):

What was measured:
[1] = biological target: Neuronal acetylcholine receptor; alpha4/beta2 (Rattus norvegicus, UniProt P09483+P12390); experiment: Displacement of [3H]epibatidine from rat alpha4beta2 nAChR expressed in HEK293 cell membranes after 4 hrs by scintillation counting method
Sequence of Neuronal acetylcholine receptor; alpha4/beta2 (P09483 whole entry): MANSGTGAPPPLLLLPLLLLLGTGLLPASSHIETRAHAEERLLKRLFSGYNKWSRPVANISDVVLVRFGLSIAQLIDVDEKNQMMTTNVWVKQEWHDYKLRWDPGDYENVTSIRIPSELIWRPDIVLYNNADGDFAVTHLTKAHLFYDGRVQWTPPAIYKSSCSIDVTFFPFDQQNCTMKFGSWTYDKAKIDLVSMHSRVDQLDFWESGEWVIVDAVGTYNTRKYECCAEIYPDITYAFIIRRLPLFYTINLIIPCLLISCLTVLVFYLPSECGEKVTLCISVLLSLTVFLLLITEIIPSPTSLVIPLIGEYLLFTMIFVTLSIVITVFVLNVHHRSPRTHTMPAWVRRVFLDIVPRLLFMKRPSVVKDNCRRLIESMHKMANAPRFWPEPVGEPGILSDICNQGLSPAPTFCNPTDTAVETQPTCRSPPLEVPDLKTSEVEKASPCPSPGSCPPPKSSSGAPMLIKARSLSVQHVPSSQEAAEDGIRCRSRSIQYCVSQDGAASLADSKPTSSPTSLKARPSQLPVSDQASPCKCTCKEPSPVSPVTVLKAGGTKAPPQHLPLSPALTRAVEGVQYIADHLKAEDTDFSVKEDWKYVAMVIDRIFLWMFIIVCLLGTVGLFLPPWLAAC
Sequence of Neuronal acetylcholine receptor; alpha4/beta2 (P12390 whole entry): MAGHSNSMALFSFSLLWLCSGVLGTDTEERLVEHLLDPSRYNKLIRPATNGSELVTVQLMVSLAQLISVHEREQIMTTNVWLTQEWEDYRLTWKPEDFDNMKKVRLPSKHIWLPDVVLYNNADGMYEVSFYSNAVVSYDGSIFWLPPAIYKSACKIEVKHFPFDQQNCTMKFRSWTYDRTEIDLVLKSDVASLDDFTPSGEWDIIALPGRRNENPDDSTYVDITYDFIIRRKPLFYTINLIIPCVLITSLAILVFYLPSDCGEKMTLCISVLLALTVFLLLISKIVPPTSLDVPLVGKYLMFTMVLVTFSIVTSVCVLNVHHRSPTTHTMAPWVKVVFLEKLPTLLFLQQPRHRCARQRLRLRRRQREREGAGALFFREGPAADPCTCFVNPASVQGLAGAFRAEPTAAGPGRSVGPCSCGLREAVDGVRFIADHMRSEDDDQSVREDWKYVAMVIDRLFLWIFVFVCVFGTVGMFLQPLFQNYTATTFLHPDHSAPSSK
Summary of the method: (§1)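 Membranes from HEK293 lines stably expressing α3β4, α4β4 or α4β2 nAChR, [3H]epibatidine competition binding. Ki came from concentration-inhibition curves. Means of 3–5 experiments in duplicate.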

[2] = biological target: T1, Neuronal acetylcholine receptor; alpha3/beta4 (Rattus norvegicus, UniProt P04757+P12392); experiment: Displacement of [3H]epibatidine from rat alpha3beta4 nAChR expressed in HEK293 cell membranes after 4 hrs by scintillation counting method; summary of the method: as §1
T1 sequence (P04757 whole entry): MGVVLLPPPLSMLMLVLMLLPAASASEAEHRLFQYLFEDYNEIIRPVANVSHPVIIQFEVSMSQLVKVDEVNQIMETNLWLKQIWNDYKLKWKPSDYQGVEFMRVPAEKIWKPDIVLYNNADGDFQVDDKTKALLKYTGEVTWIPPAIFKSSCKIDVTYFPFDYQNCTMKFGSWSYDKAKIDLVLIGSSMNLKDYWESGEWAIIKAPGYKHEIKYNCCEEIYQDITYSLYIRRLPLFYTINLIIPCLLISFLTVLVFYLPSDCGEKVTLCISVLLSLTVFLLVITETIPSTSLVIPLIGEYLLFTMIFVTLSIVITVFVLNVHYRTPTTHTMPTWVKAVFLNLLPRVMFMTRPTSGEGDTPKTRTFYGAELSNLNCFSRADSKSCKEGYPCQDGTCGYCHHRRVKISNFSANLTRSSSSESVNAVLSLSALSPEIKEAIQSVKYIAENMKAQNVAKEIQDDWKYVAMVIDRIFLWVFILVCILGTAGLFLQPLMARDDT
T1 sequence (P12392 whole entry): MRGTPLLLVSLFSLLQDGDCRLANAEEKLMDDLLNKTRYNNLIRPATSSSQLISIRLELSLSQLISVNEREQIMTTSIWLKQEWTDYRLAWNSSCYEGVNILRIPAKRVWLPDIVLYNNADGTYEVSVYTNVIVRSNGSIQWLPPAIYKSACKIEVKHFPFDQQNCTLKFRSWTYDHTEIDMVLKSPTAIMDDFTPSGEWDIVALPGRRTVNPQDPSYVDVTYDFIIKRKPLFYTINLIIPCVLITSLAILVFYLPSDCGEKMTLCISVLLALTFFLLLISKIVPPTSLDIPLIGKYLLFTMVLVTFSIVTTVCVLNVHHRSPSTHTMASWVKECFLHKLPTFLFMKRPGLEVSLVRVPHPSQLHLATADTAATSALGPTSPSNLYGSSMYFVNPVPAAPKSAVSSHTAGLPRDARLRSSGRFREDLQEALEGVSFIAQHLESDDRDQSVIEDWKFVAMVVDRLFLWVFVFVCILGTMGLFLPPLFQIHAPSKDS

[3] = biological target: T2, Neuronal acetylcholine receptor subunit alpha-7 (Homo sapiens, UniProt P36544); experiment: Antagonist activity at human alpha7 nAChR expressed in HEK293 cells co-expressing Ric-3/NACHO assessed as inhibition of ACh-induced calcium mobilization measured up to 90 secs in presence of PNU-120596 by FLIPR assay; type: cell-based
T2 sequence (P36544 whole entry): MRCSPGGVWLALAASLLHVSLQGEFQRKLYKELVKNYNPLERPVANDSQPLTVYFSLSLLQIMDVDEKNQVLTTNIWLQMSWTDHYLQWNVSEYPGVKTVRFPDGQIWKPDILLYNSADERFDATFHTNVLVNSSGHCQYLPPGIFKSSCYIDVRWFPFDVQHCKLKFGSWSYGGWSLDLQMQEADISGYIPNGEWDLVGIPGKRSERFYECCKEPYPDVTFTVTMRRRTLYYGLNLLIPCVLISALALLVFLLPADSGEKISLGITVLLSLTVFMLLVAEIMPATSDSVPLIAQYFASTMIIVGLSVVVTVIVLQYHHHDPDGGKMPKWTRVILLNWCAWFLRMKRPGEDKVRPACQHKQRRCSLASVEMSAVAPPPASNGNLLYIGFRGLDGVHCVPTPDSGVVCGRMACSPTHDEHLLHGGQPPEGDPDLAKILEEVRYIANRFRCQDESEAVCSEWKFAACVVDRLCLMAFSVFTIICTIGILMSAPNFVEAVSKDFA
Summary of the method: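 Human α7 nAChR stably co-expressed with Ric-3/NACHO in HEK293 cells. Antagonist mode in the Ca2+/Fluo-4 assay: test ligand inhibits acetylcholine at EC70–EC90, with 3 μM PNU-120596 in the buffer. IC50 came from concentration-inhibition curves. Means of 3–5 experiments run in duplicate.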

[4] = biological target: T2, Neuronal acetylcholine receptor subunit alpha-7; experiment: Agonist activity at human alpha7 nAChR expressed in HEK293 cells co-expressing Ric-3/NACHO assessed as induction of calcium mobilization measured up to 90 secs in presence of PNU-120596 by FLIPR assay; type: cell-based
Summary of the method: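 Human α7 nAChR stably co-expressed with Ric-3 and NACHO in HEK293 cells, Ca2+/Fluo-4 fluorescence assay. Assay buffer held 3 μM PNU-120596 (α7 PAM) to slow desensitization. Agonist concentration-response curves gave EC50 and Rmax. Means of 3–5 experiments run in duplicate.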

[5] = biological target: Nicotinic acetylcholine receptor alpha-4/beta-2 (Mus musculus, UniProt Q8R493+Q9ERK7); experiment: Antagonist activity at mouse alpha4beta2 nAChR expressed in HEK293 cells assessed as inhibition of (S)-nicotine-induced […] response measured up to 90 secs by FMP assay; type: cell-based
Sequence of Nicotinic acetylcholine receptor alpha-4/beta-2 (Q9ERK7 whole entry): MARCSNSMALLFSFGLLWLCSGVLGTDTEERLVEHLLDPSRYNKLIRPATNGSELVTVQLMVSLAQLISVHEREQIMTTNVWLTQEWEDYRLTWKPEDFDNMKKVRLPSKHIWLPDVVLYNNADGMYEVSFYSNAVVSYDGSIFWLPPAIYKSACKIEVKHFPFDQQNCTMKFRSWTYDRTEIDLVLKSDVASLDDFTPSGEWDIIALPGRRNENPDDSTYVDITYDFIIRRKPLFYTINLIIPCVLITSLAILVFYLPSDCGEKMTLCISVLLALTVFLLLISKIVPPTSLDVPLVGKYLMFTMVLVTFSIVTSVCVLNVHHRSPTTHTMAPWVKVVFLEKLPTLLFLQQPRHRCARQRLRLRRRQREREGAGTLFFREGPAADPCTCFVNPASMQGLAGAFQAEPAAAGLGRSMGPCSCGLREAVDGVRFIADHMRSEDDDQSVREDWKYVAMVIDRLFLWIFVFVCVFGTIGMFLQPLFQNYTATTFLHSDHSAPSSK
Sequence of Nicotinic acetylcholine receptor alpha-4/beta-2 (Q8R493 whole entry): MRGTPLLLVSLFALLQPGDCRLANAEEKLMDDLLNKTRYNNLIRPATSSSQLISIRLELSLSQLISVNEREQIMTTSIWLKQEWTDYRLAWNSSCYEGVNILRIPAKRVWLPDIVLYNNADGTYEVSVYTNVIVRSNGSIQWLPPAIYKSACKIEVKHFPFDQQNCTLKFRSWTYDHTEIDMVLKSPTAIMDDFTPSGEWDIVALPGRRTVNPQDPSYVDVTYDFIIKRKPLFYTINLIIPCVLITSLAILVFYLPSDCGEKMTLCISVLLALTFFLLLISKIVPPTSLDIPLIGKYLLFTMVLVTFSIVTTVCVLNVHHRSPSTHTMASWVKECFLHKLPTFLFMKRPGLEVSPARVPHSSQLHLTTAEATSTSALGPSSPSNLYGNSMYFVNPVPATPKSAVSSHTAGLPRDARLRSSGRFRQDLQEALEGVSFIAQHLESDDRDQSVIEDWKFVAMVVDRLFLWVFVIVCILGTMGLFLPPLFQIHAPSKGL
Summary of the method: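 Mouse α4β2 nAChR in stably expressing HEK293T cells, FLIPR Membrane Potential Blue assay. IC50 came from concentration-inhibition curves. Means of 3–5 experiments in duplicate.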

[6] = biological target: Neuronal acetylcholine receptor; alpha4/beta4 (Rattus norvegicus, UniProt P09483+P12392); experiment: Displacement of [3H]epibatidine from rat alpha4beta4 nAChR expressed in HEK293 cell membranes after 4 hrs by scintillation counting method; summary of the method: as §1
Sequence of Neuronal acetylcholine receptor; alpha4/beta4 (P09483 whole entry): as the sequence (P09483 whole entry) above
Sequence of Neuronal acetylcholine receptor; alpha4/beta4 (P12392 whole entry): as the sequence (P12392 whole entry) above

[7] = biological target: T1, Neuronal acetylcholine receptor; alpha3/beta4; experiment: Antagonist activity at rat alpha3beta4 nAChR expressed in HEK293 cells assessed as inhibition of (S)-nicotine-induced […] response measured up to 90 secs by FMP assay; type: cell-based
Summary of the method: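 Rat α3β4 nAChR in stably expressing HEK293 cells, FLIPR Membrane Potential Blue assay. Antagonist mode against (S)-nicotine at EC70–EC90. IC50 derived from concentration-inhibition curves. Means of 3–5 experiments in duplicate.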

Row | SMILES | Ki [1] | Ki [2] | EC50 [4] | IC50 [5] | Ki [6] | IC50 [7] | IC50 [3]
1 | COc1cc2c(cc1OCc1ccccc1)C1CCCN1CC2 (stereo not drawn) | 50 µM | 300 µM |  | 50 µM | 300 µM | > 100 µM | 11 µM
2 | COc1cc2c(cc1O)CN(C)CC2 |  | 100 µM | > 100 µM |  |  | 100 µM | > 100 µM
3 | COc1cc2c(cc1OC)C1CCCN1CC2 (stereo not drawn) | 4.6 µM | 100 µM | > 100 µM | 30 µM |  |  | > 100 µM
4 | COc1cc2c(cc1OCc1ccccc1)CCN(C)C2 | 2.9 µM | 300 µM |  | 24 µM | 300 µM | 100 µM | 30 µM
5 | CN1CCc2cc3c(cc2C1)OCO3 | 17 µM |  | > 100 µM |  |  |  | > 100 µM
6 | COc1cc2c(cc1OCc1ccccc1)CN(C)CC2 | 15 µM | 300 µM |  | 23 µM | 300 µM | > 300 µM | 30 µM
7 | COc1cc2c(cc1OCc1ccccc1)CCN1CCCC21 (stereo not drawn) | 6.3 µM | 100 µM |  | 30 µM | 300 µM | 100 µM | 5.7 µM
8 | c1ccc2c(c1)CCN1CCCC21 (stereo not drawn) | 8.5 µM | 100 µM |  | 15 µM | 100 µM | > 100 µM | 100 µM
9 | COC1CC=C2CCN3CCC4=C(CC(=O)OC4)[C@]23C1 (stereo partly drawn) | 0.65 µM | 100 µM |  | 0.6 µM | 25 µM | 100 µM | 100 µM
10 | COc1cc2c(cc1O)C[N+](C)(C)CC2 | 0.4 µM | 25 µM | 0.99 µM | 1.2 µM | 8.9 µM | > 100 µM | 
11 | COc1ccc2c(c1)CC[N+](C)(C)C2 | 0.68 µM | 9.3 µM | 4.4 µM | 1.4 µM | 1.5 µM | > 100 µM | 
12 | COc1cc2c(cc1OC)C[N+](C)(Cc1ccccc1)CC2 (stereo not drawn) | 30 µM | 300 µM |  | 30 µM | > 300 µM | > 300 µM | 2 µM
13 | COc1cc2c(cc1OC)CN(C)CC2 |  |  | > 100 µM |  |  |  | > 100 µM

Continued, in another order:

Row | Ki [1] | Ki [2] | EC50 [4] | IC50 [5] | Ki [6] | IC50 [7] | SMILES | IC50 [3]
14 | 14 µM | 300 µM | > 100 µM | 30 µM | 300 µM | > 300 µM | CCC[N+]1(C)CCc2cc(OC)c(OC)cc2C1 (stereo not drawn) | > 100 µM
15 | 25 µM | 25 µM | 5.4 µM | > 100 µM | 25 µM | > 100 µM | C[N+]12CCC[C@H]1c1cc3c(cc1CC2)OCO3 (stereo partly drawn) | 
16 | 0.23 µM | 9.3 µM | 1.2 µM | 1.8 µM | 0.92 µM | 50 µM | COc1ccc2c(c1)C1CCC[N+]1(C)CC2 (stereo not drawn) | 
17 | 2.4 µM | 25 µM | 5.1 µM | 7.2 µM | 25 µM | > 100 µM | COc1cc2c(cc1OC)[C@H]1CCC[N+]1(C)CC2 (stereo partly drawn) | 
18 | 0.63 µM | 100 µM | 9 µM | 11 µM | 50 µM | > 300 µM | COc1cc2c(cc1OC)C[N+](C)(C)CC2 | 
19 | 25 µM | 25 µM | 6.5 µM | > 100 µM | 7.5 µM | > 100 µM | COc1cc2c(cc1OC)[C@@H]1CCC[N+]1(C)CC2 (stereo partly drawn) | 
20 | 3.6 µM | 25 µM | 5.2 µM | 30 µM | 12 µM | 100 µM | COc1ccc2c(c1)CC[N+]1(C)CCCC21 (stereo not drawn) | 
21 | 2.4 µM | 50 µM | 7.5 µM | 30 µM | 30 µM | 100 µM | COc1cc2c(cc1OC)C1CCC[N+]1(C)CC2 (stereo not drawn) | 
22 | 17 µM | 50 µM | 2.2 µM | 50 µM | 25 µM | > 100 µM | C[N+]12CCCC1c1ccccc1CC2 (stereo not drawn) | 
